Calls of active or inactive are those of the source. The calls are words filed in the database; no cut-off is given here. Bounds are passed on as bounds.

Usually IC50 stands for the concentration at which inhibition is half-maximal.

Chain of High affinity cGMP-specific 3',5'-cyclic phosphodiesterase 9A (Homo sapiens) (O76083 whole entry): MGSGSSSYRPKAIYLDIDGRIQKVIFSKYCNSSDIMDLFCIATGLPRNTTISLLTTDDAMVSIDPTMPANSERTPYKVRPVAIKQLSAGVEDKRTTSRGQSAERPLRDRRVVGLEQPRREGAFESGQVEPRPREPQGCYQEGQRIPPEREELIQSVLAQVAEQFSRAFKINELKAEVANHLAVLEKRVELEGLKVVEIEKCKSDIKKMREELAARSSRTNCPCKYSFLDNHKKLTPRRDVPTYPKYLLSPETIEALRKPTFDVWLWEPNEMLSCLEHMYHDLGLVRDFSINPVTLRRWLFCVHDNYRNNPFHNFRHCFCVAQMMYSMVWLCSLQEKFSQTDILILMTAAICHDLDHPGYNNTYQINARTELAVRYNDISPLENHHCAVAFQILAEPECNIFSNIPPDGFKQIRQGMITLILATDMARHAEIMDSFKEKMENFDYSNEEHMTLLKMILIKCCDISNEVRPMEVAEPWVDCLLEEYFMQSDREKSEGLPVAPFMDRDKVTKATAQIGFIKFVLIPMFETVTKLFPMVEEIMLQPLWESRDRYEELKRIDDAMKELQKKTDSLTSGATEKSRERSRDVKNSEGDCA
Chain of High affinity 3',5'-cyclic-AMP phosphodiesterase 7A (Homo sapiens) (Q13946 whole entry): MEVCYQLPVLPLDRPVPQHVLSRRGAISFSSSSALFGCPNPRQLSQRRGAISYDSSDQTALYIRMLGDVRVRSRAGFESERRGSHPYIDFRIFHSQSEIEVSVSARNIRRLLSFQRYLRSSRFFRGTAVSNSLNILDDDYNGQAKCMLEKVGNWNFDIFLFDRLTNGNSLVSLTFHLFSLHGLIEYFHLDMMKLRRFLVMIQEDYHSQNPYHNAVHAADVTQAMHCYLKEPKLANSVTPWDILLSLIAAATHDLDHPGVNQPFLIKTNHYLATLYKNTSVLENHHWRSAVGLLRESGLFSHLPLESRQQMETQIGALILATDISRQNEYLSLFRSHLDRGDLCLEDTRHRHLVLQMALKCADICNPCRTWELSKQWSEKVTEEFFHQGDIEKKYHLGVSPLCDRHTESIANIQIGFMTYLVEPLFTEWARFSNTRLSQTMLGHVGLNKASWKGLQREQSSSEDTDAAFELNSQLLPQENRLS
Chain of Dual specificity calcium/calmodulin-dependent 3',5'-cyclic nucleotide phosphodiesterase 1B (Q01064 whole entry): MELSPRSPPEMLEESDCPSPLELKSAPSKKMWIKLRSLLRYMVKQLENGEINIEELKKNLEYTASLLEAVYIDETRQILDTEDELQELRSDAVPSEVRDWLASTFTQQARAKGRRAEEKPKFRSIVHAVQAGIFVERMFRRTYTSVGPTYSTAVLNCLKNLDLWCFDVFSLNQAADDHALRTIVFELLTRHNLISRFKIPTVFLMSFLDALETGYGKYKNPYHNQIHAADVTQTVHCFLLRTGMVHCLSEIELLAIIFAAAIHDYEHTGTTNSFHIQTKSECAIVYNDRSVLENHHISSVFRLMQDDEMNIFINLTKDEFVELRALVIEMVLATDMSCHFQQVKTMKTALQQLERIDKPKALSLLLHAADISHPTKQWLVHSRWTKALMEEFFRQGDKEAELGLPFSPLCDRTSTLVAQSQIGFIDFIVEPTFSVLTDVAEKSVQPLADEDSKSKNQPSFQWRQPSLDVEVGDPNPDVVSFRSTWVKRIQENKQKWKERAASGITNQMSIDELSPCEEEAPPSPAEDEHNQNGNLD
Chain of cGMP-inhibited 3',5'-cyclic phosphodiesterase 3A (Q14432 whole entry): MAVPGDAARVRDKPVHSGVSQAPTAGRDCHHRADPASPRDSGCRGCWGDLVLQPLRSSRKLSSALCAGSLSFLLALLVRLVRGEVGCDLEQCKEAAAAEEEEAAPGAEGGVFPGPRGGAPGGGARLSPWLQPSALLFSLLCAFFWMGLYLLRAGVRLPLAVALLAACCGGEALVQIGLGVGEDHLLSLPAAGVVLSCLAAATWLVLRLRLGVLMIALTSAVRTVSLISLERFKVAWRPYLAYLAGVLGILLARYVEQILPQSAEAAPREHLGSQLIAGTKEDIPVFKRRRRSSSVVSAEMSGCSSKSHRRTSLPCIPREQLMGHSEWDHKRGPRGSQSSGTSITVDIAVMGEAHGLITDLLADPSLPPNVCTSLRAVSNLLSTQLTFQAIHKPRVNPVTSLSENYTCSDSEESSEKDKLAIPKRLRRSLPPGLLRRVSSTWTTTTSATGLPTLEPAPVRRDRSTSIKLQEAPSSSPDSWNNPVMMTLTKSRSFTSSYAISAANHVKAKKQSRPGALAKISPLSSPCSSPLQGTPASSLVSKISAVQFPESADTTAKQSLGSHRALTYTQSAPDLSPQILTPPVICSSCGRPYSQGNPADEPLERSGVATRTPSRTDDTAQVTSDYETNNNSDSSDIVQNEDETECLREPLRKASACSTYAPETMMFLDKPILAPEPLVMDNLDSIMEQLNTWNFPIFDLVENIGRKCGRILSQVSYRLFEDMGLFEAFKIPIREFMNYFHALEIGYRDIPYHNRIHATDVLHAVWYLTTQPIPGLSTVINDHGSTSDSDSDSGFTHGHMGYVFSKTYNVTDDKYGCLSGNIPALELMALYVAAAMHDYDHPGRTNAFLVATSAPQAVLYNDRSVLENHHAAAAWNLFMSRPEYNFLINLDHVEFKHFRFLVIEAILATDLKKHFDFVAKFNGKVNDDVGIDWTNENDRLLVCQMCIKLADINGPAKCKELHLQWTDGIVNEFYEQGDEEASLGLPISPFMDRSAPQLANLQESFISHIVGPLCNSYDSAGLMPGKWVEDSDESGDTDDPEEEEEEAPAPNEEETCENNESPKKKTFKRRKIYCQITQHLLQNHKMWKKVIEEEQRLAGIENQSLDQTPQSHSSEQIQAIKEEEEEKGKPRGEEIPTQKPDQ

The first assay addresses High affinity 3',5'-cyclic-AMP phosphodiesterase 7A (Homo sapiens) (UniProt Q13946). Put plainly: Inhibition of PDE7A.
`COc1ccc(C2=Nn3c(nnc3-c3ccccc3OC)SC2)cc1OC`: the result was inactive.

With `COc1ccc(C2CNC(=O)C2)cc1OC1CCCC1` (configuration not stated) [ROLIPRAM], the outcome was inactive.

In a further assay the target is Dual specificity calcium/calmodulin-dependent 3',5'-cyclic nucleotide phosphodiesterase 1A (Homo sapiens, UniProt P54750). The experiment in a line: Inhibition of PDE1A.
Chain of Dual specificity calcium/calmodulin-dependent 3',5'-cyclic nucleotide phosphodiesterase 1A (P54750 whole entry): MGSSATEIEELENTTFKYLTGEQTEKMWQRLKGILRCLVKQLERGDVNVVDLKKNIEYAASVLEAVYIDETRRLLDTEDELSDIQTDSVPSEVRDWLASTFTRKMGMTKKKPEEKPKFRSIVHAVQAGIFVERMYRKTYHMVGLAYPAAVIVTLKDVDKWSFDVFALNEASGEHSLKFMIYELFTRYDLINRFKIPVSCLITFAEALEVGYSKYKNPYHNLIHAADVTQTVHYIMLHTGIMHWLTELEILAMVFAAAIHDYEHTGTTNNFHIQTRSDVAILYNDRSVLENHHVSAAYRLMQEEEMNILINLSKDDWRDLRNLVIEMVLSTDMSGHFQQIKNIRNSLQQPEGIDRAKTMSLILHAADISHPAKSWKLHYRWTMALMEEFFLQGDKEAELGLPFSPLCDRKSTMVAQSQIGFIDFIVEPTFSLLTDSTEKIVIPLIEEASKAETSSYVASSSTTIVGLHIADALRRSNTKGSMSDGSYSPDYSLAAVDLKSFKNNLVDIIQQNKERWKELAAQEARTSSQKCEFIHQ
For `COc1ccc(C2=Nn3c(nnc3-c3ccccc3OC)SC2)cc1OC`, the 50% inhibitory concentration (IC50) is > 50 µM.

`COc1ccc(C2CNC(=O)C2)cc1OC1CCCC1` (configuration not stated) [ROLIPRAM]: the IC50 is > 50 µM.

The target of another assay is cAMP and cAMP-inhibited cGMP 3',5'-cyclic phosphodiesterase 10A (Homo sapiens, UniProt Q9Y233). The experiment in a line: Inhibition of PDE10A.
Chain of cAMP and cAMP-inhibited cGMP 3',5'-cyclic phosphodiesterase 10A (Q9Y233 whole entry): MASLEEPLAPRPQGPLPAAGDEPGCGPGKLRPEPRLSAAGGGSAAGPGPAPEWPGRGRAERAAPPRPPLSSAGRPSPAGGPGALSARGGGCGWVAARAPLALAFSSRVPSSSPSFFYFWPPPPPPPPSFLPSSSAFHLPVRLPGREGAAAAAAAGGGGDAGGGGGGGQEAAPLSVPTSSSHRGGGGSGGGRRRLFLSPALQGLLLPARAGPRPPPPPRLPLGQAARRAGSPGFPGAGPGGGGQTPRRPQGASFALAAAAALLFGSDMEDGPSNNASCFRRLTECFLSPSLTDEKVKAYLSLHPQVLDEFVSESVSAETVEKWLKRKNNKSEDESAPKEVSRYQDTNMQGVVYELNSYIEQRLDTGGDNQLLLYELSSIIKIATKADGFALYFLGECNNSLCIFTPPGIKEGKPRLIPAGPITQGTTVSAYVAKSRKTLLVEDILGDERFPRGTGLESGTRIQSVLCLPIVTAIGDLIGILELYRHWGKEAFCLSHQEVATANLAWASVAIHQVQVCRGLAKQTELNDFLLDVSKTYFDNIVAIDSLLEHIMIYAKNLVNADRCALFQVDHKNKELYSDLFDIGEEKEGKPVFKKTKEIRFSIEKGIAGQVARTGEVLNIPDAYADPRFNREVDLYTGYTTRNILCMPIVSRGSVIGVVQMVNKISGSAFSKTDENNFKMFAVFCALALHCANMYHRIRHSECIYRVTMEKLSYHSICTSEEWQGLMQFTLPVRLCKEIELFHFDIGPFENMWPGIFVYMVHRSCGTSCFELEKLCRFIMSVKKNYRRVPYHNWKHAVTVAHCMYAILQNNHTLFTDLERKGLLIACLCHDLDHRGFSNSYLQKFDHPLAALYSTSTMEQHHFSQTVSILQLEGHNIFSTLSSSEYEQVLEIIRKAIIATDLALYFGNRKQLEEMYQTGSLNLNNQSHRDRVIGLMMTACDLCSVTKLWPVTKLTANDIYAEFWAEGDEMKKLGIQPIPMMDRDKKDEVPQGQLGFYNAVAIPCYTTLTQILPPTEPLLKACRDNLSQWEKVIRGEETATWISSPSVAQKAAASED
On to `COc1ccc(C2=Nn3c(nnc3-c3ccccc3OC)SC2)cc1OC`, for which the IC50 was > 50 µM.

Consider `COc1ccc(C2CNC(=O)C2)cc1OC1CCCC1` (configuration not stated) [ROLIPRAM], for which the result was inactive.

The next assay has as its target High affinity cGMP-specific 3',5'-cyclic phosphodiesterase 9A (Homo sapiens) (UniProt O76083). The experiment in a line: Inhibition of PDE9A.
As to `COc1ccc(C2=Nn3c(nnc3-c3ccccc3OC)SC2)cc1OC`, the result was inactive.

Regarding `COc1ccc(C2CNC(=O)C2)cc1OC1CCCC1` (configuration not stated) [ROLIPRAM], the result was inactive.

A further assay deals with cGMP-specific 3',5'-cyclic phosphodiesterase (Homo sapiens, UniProt O76074).
In the case of `COc1ccc(C2=Nn3c(nnc3-c3ccccc3OC)SC2)cc1OC`, the IC50 is > 50 µM.

A further assay addresses Phosphodiesterase 4 (Homo sapiens, UniProt P27815+Q08499+Q07343+Q08493). Put plainly: Inhibition of human PDE4A1A by IMAP technology. The class given is protein assay. Summed up:
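Human PDE4A1A at 0.05 ng/μl final, in 10 mM Tris pH 7.2 with 0.1% BSA, 10 mM MgCl2, 1 mM DTT and 0.05% NaN3. Compound pin-transferred, then 5 min at RT before adding 100 nM cAMP (final). After 40 min at RT, IMAP binding reagent was added and incubated 1–4 h at RT.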
For `COc1cc(OC)cc(-c2nnc3n2N=C(c2ccc(OC)c(OC)c2)CS3)c1`, the IC50 amounted to 0.05 µM.

The compound `COc1ccc(-c2nnc3n2N=C(c2cc(OC)ccc2OC)CS3)cc1` came in with an IC50 of 10.1 µM.

Regarding `COc1ccc(C2=Nn3c(nnc3-c3cc(OC)ccc3OC)SC2)cc1`, half-maximal inhibition (IC50) required 1.7 µM.

Take `COc1ccc(-c2nnc3n2N=C(c2ccc(OC)c(OC)c2)CS3)cc1`: the IC50 stood at 0.0889 µM.

As for `COc1cccc(-c2nnc3n2N=C(c2ccc(OC)cc2OC)CS3)c1`, the IC50 was 14.1 µM.

`CCOc1ccccc1-c1nnc2n1N=C(c1cccc(OC)c1)CS2`: it took 11.2 µM to reach half-maximal inhibition (IC50).

Compound `COc1ccc(-c2nnc3n2N=C(c2ccc(OC)cc2OC)CS3)cc1` registered a half-inhibitory concentration (IC50) of 13.4 µM.

Take `CCOc1ccccc1-c1nnc2n1N=C(c1ccc(OC)cc1OC)CS2`: the concentration for half-maximal inhibition (IC50) is > 20 µM.

Turning to `CCOc1ccccc1-c1nnc2n1N=C(c1ccccc1OC)CS2`, the IC50 is > 20 µM.

For `COc1ccc(C2=Nn3c(nnc3-c3ccccc3OC)SC2)c(OC)c1`, 15 µM corresponded to half-maximal inhibition (IC50).

Consider `COc1cc(OC)cc(-c2nnc3n2N=C(c2ccc(OC)cc2OC)CS3)c1`, for which the IC50 is > 20 µM.

In the case of `COc1cccc(-c2nnc3n2N=C(c2cc(OC)ccc2OC)CS3)c1`, the IC50 came out at 12.6 µM.

With `COc1cccc(-c2nnc3n2N=C(c2ccc(OC)c(OC)c2)CS3)c1`, inhibition was half-maximal at 0.126 µM (IC50).

Take `COc1cccc(C2=Nn3c(nnc3-c3cc(OC)ccc3OC)SC2)c1`: the concentration for half-maximal inhibition (IC50) came to 8 µM.

On to `COc1ccc(C2=Nn3c(nnc3-c3cccc(OC)c3OC)SC2)c(OC)c1`, for which the IC50 was > 20 µM.

Consider `COc1ccc(C2=Nn3c(nnc3-c3ccc(OC)cc3)SC2)cc1`, for which the IC50 is 8.4 µM.

As to `COc1ccc(OC)c(-c2nnc3n2N=C(c2c(OC)cccc2OC)CS3)c1`, the concentration for half-maximal inhibition (IC50) is > 20 µM.

`COc1ccc(C2=Nn3c(nnc3-c3cccc(OC)c3OC)SC2)cc1`: the IC50 is > 20 µM.

In turn, `COc1cccc(C2=Nn3c(nnc3-c3ccccc3O)SC2)c1` returned an IC50 of 14.1 µM.

As for `COc1ccc(-c2nnc3n2N=C(c2c(OC)cccc2OC)CS3)cc1`, the half-maximal inhibitory concentration (IC50) stood at 19.7 µM.

In turn, `COc1ccc(-c2nnc3n2N=C(c2cccc(OC)c2)CS3)cc1` had an IC50 of 8.4 µM.

`COc1ccc(C2=Nn3c(nnc3-c3cc(OC)ccc3OC)SC2)c(OC)c1`: half-maximal inhibition (IC50) was put at 7.5 µM.

For `CCOc1ccccc1-c1nnc2n1N=C(c1c(OC)cccc1OC)CS2`, the IC50 is > 20 µM.

For the compound `COc1ccc(C2=Nn3c(nnc3-c3ccc(OC)c(OC)c3)SC2)c(OC)c1`, the IC50 came to 6.7 µM.

Turning to `COc1ccc(-c2nnc3n2N=C(c2c(OC)cccc2OC)CS3)c(OC)c1`, the IC50 was > 20 µM.

In turn, `COc1cccc(C2=Nn3c(nnc3-c3ccccc3C)SC2)c1` came in with an IC50 of 3.2 µM.

In turn, `COc1ccc(OC)c(C2=Nn3c(nnc3-c3ccccc3C)SC2)c1` came in with an IC50 of 6.3 µM.

Turning to `COc1ccc(C2=Nn3c(nnc3-c3cc(OC)cc(OC)c3)SC2)cc1`, 9.5 µM corresponded to half-maximal inhibition (IC50).

Turning to `COc1cccc(-c2nnc3n2N=C(c2c(OC)cccc2OC)CS3)c1OC`, the IC50 is > 20 µM.

As to `COc1ccc(C2=Nn3c(nnc3-c3ccccc3OC)SC2)cc1`, the IC50 is > 20 µM.

In the case of `COc1ccccc1C1=Nn2c(nnc2-c2cccc(OC)c2OC)SC1`, the half-maximal inhibitory concentration (IC50) is > 20 µM.

In the case of `COc1ccc(OC)c(C2=Nn3c(nnc3-c3cc(OC)ccc3OC)SC2)c1`, inhibition was half-maximal at 11.9 µM (IC50).

For the compound `COc1ccc(C2=Nn3c(nnc3-c3ccccc3C)SC2)c(OC)c1`, the 50% inhibitory concentration (IC50) was > 20 µM.

For the compound `COc1ccc(C2=Nn3c(nnc3-c3ccccc3O)SC2)c(OC)c1`, the half-inhibitory concentration (IC50) is > 20 µM.

For `COc1cccc(OC)c1C1=Nn2c(nnc2-c2ccccc2O)SC1`, the IC50 was > 20 µM.

In turn, `COc1ccc(C2=Nn3c(nnc3-c3ccc(OC)c(OC)c3)SC2)cc1OC` returned a concentration for half-maximal inhibition (IC50) of 0.177 µM.

Compound `COc1ccc(C2=Nn3c(nnc3-c3cccc(OC)c3)SC2)cc1` gave an IC50 of 12.6 µM.

As for `COc1cccc(C2=Nn3c(nnc3-c3cccc(OC)c3OC)SC2)c1`, the concentration for half-maximal inhibition (IC50) was > 20 µM.

As for `COc1ccc(-c2nnc3n2N=C(c2c(OC)cccc2OC)CS3)cc1OC`, the IC50 was found to be 14.1 µM.

On to `COc1ccccc1C1=Nn2c(nnc2-c2ccccc2O)SC1`, for which the IC50 is > 20 µM.

In turn, `COc1ccc(-c2nnc3n2N=C(c2ccccc2OC)CS3)c(OC)c1` had a concentration for half-maximal inhibition (IC50) of 19.7 µM.

On to `COc1cccc(C2=Nn3c(nnc3-c3ccc(OC)c(OC)c3)SC2)c1`, for which the half-inhibitory concentration (IC50) is 9 µM.

Compound `COc1cccc(OC)c1C1=Nn2c(nnc2-c2ccccc2C)SC1` returned a 50% inhibitory concentration (IC50) of 14.1 µM.

As to `COc1cccc(C2=Nn3c(nnc3-c3cccc(OC)c3)SC2)c1`, inhibition was half-maximal at 12.6 µM (IC50).

On to `COc1ccc(OC)c(C2=Nn3c(nnc3-c3ccccc3OC)SC2)c1`, for which it took 8.9 µM to reach half-maximal inhibition (IC50).

With `COc1cc(OC)cc(-c2nnc3n2N=C(c2c(OC)cccc2OC)CS3)c1`, the IC50 came to 19.6 µM.

In the case of `COc1ccc(OC)c(C2=Nn3c(nnc3-c3ccc(OC)c(OC)c3)SC2)c1`, the midpoint of inhibition, the IC50, lay at 6.9 µM.

In turn, `COc1ccc(C2=Nn3c(nnc3-c3ccccc3C)SC2)cc1` yielded an IC50 of 12.5 µM.

`COc1ccc(OC)c(C2=Nn3c(nnc3-c3ccccc3O)SC2)c1`: the concentration for half-maximal inhibition (IC50) is > 20 µM.

Consider `COc1cccc(C2=Nn3c(nnc3-c3cc(OC)cc(OC)c3)SC2)c1`, for which it took 13.4 µM to reach half-maximal inhibition (IC50).

In turn, `CCOc1ccccc1-c1nnc2n1N=C(c1ccc(OC)cc1)CS2` yielded a concentration for half-maximal inhibition (IC50) of 4.5 µM.

In the case of `COc1cccc(-c2nnc3n2N=C(c2c(OC)cccc2OC)CS3)c1`, the IC50 is > 20 µM.

Regarding `COc1ccccc1C1=Nn2c(nnc2-c2ccccc2OC)SC1`, the half-inhibitory concentration (IC50) was found to be 20 µM.

Compound `COc1ccc(OC)c(C2=Nn3c(nnc3-c3cccc(OC)c3OC)SC2)c1` showed an IC50 of 11.9 µM.

The compound `COc1ccc(-c2nnc3n2N=C(c2cc(OC)ccc2OC)CS3)c(OC)c1` gave an IC50 of 5.3 µM.

For the compound `COc1ccc(C2=Nn3c(nnc3-c3ccc(OC)c(OC)c3)SC2)cc1`, the IC50 worked out at 7.5 µM.

Consider `COc1ccccc1-c1nnc2n1N=C(c1c(OC)cccc1OC)CS2`, for which the IC50 was > 20 µM.

With `COc1ccc(C2=Nn3c(nnc3-c3ccc(OC)cc3OC)SC2)cc1`, the half-maximal inhibitory concentration (IC50) is > 20 µM.

Take `COc1ccc(C2=Nn3c(nnc3-c3ccc(OC)cc3OC)SC2)c(OC)c1`: the half-inhibitory concentration (IC50) is > 20 µM.

With `COc1cc(OC)cc(-c2nnc3n2N=C(c2cc(OC)ccc2OC)CS3)c1`, the half-maximal inhibitory concentration (IC50) was 12.7 µM.

Regarding `COc1cccc(C2=Nn3c(nnc3-c3ccccc3OC)SC2)c1`, half-maximal inhibition (IC50) was put at 12 µM.

In turn, `COc1ccc(-c2nnc3n2N=C(c2ccccc2OC)CS3)cc1` showed an IC50 of 14.1 µM.

Take `COc1cccc(C2=Nn3c(nnc3-c3ccc(OC)cc3OC)SC2)c1`: the IC50 worked out at 13.4 µM.

For the compound `COc1cccc(-c2nnc3n2N=C(c2ccccc2OC)CS3)c1`, the IC50 was determined as 13.4 µM.

Compound `COc1ccc(-c2nnc3n2N=C(c2ccc(OC)c(OC)c2)CS3)c(OC)c1` gave a 50% inhibitory concentration (IC50) of 0.079 µM.

For the compound `COc1ccc(-c2nnc3n2N=C(c2ccccc2OC)CS3)cc1OC`, the IC50 worked out at 8.9 µM.

Compound `COc1ccccc1C1=Nn2c(nnc2-c2ccccc2C)SC1` came in with an IC50 of 14.1 µM.

In turn, `COc1ccc(C2=Nn3c(nnc3-c3ccccc3O)SC2)cc1` gave a 50% inhibitory concentration (IC50) of 8.4 µM.

Take `COc1ccc(OC)c(-c2nnc3n2N=C(c2ccccc2OC)CS3)c1`: the IC50 turned out to be 19.6 µM.

`CCOc1ccccc1-c1nnc2n1N=C(c1cc(OC)ccc1OC)CS2` displayed an IC50 of 13.4 µM.

With `COc1cc(OC)cc(-c2nnc3n2N=C(c2ccccc2OC)CS3)c1`, 13.4 µM corresponded to half-maximal inhibition (IC50).

For a further assay, the target named is 3',5'-cyclic-AMP phosphodiesterase 7B (Homo sapiens) (UniProt Q9NP56). The experiment in a line: Inhibition of PDE7B.
Chain of 3',5'-cyclic-AMP phosphodiesterase 7B (Homo sapiens) (Q9NP56 whole entry): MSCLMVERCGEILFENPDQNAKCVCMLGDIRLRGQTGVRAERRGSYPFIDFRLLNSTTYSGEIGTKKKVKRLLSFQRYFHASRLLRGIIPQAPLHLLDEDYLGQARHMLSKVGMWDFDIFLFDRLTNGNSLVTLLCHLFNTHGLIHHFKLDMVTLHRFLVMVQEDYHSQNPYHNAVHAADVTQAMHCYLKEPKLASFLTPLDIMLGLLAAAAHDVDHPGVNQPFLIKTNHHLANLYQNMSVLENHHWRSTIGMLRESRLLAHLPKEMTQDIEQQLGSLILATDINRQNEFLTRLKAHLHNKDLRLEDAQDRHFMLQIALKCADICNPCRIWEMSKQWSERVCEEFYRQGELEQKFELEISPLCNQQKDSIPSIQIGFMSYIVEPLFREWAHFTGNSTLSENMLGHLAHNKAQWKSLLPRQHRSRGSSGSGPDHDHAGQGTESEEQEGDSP
For `COc1ccc(C2=Nn3c(nnc3-c3ccccc3OC)SC2)cc1OC`, the outcome was inactive.

For the compound `COc1ccc(C2CNC(=O)C2)cc1OC1CCCC1` (configuration not stated) [ROLIPRAM], the result was inactive.

In the next assay the target is Dual 3',5'-cyclic-AMP and -GMP phosphodiesterase 11A (Homo sapiens, UniProt Q9HCR9).
For the compound `COc1ccc(C2=Nn3c(nnc3-c3ccccc3OC)SC2)cc1OC`, the IC50 is > 50 µM.

A further assay addresses Dual specificity calcium/calmodulin-dependent 3',5'-cyclic nucleotide phosphodiesterase 1B (Homo sapiens, UniProt Q01064). The experiment in a line: Inhibition of PDE1B.
Take `COc1ccc(C2=Nn3c(nnc3-c3ccccc3OC)SC2)cc1OC`: the half-maximal inhibitory concentration (IC50) was > 50 µM.

In the case of `COc1ccc(C2CNC(=O)C2)cc1OC1CCCC1` (configuration not stated) [ROLIPRAM], the outcome was inactive.

A further assay has as its target cGMP-inhibited 3',5'-cyclic phosphodiesterase 3A (Homo sapiens, UniProt Q14432). The experiment in a line: Inhibition of PDE3A.
Turning to `COc1ccc(C2=Nn3c(nnc3-c3ccccc3OC)SC2)cc1OC`, the IC50 was > 50 µM.

For the compound `COc1ccc(C2CNC(=O)C2)cc1OC1CCCC1` (configuration not stated) [ROLIPRAM], the result was inactive.

Source of the values: ChEMBL document CHEMBL1141501, “Identification of a potent new chemotype for the selective inhibition of PDE4” (Bioorg Med Chem Lett, 2008).
